Measurements taken from ChEMBL document CHEMBL1800059, “Spiroindane based amides as potent and selective MC4R agonists for the treatment of obesity” (Bioorg Med Chem Lett, 2010).

Key:
[1] = Agonist activity at human MC1bR expressed in CHO cells assessed as increase of alpha-MSH-stimulated cAMP release pretreated for 10 mins before alpha-MSH challenge measured after 40 mins relative to alpha-MSH; type: functional
Procedure, shortened: (§1)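 Each value is the mean of at least three repeat measurements. Functional read-outs give EC50 with % maximal activation.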

Melanocortin receptor 4 [2] = target: T1, Melanocortin receptor 4 (Homo sapiens, UniProt P32245); test: Displacement of [125I]-NDP-R-MSH from human MC4R expressed in CHO cells after 1.5 hrs by scintillation counting; type: cell-based; procedure, shortened: as §1
T1 sequence (P32245 whole entry): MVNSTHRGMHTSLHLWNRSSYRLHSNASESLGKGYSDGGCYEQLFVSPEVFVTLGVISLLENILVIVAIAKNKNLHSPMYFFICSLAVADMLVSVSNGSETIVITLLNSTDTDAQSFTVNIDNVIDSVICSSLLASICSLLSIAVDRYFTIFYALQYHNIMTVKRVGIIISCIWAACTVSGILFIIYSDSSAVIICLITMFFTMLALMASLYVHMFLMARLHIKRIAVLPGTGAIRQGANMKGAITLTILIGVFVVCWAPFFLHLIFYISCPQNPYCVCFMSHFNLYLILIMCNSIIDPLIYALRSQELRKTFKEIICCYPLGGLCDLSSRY

[3] = Agonist activity at human MC1bR expressed in CHO cells assessed as increase of alpha-MSH-stimulated cAMP release pretreated for 10 mins before alpha-MSH challenge measured after 40 mins; type: functional, cell-based; procedure, shortened: as §1
Melanocortin receptor 4 [4] = target: T1, Melanocortin receptor 4; test: Agonist activity at human MC4R expressed in CHO cells assessed as increase of alpha-MSH-stimulated cAMP release pretreated for 10 mins before alpha-MSH challenge measured after 40 mins; type: functional, cell-based; procedure, shortened: as §1
Melanocortin receptor 4 [5] = target: T1, Melanocortin receptor 4; test: Agonist activity at human MC4R expressed in CHO cells assessed as increase of alpha-MSH-stimulated cAMP release pretreated for 10 mins before alpha-MSH challenge measured after 40 mins relative to alpha-MSH; type: functional, cell-based; procedure, shortened: as §1
[6] = Volume of distribution at steady state in Sprague-Dawley rat at 1 mg/kg, iv and 4 mg/kg, po; type: ADME, organism-based; conditions: in vivo, read-out: Vdss
[7] = Oral bioavailability in Sprague-Dawley rat at 4 mg/kg; type: ADME, organism-based; conditions: in vivo
[8] = Half life in Sprague-Dawley rat at 1 mg/kg, iv and 4 mg/kg, po; type: ADME, organism-based; conditions: in vivo
[9] = Clearance in Sprague-Dawley rat at 1 mg/kg, iv and 4 mg/kg, po; type: ADME, organism-based; conditions: in vivo
Rattus norvegicus = test: Dose-normalized AUC in Sprague-Dawley rat at 1 mg/kg, iv and 4 mg/kg, po; type: ADME, organism-based; conditions: in vivo

Row | SMILES | IC50 (Melanocortin receptor 4 [2]) | EC50 [3] | EC50 (Melanocortin receptor 4 [4]) | Activity (Melanocortin receptor 4 [5]) | Vd [6] | bioavailability [7] | half-life [8] | clearance [9] | AUC/dose (Rattus norvegicus) | Activity [1]
1 | Cc1cc2c(cc1Cl)C1(CCN(C(=O)[C@@H]3CN(C(C)(C)C)C[C@H]3c3ccc(F)cc3F)CC1)C[C@@H]2C(C)(C)C(=O)NC(C)(C)CO | 3.9 nM | 218 nM | 1.9 nM | 89% | – | – | – | – | – | 53%
2 | CCN(C)C(=O)C(C)(C)[C@H]1CC2(CCN(C(=O)[C@@H]3CN(C(C)(C)C)C[C@H]3c3ccc(F)cc3F)CC2)c2cc(Cl)c(C)cc21 | 2.1 nM | 355 nM | 1.6 nM | 103% | – | – | – | – | – | 69%
3 | Cc1cc2c(cc1Cl)C1(CCN(C(=O)[C@@H]3CN(C(C)(C)C)C[C@H]3c3ccc(F)cc3F)CC1)C[C@@H]2C(C)(C)C(=O)N1CC[C@@H](O)C1 | 0.53 nM | 33 nM | 0.25 nM | 98% | – | – | – | – | – | 71%
4 | Cc1cc2c(cc1Cl)C1(CCN(C(=O)[C@@H]3CN(C(C)(C)C)C[C@H]3c3ccc(F)cc3F)CC1)C[C@@H]2C(C)(C)C(=O)N(C)C | 0.71 nM | 255 nM | 0.87 nM | 108% | 6.95 L/kg | 24% | 5.14 h | 17.2 mL/min/kg | 0.39 µM·h/mg/kg | 92%
5 | Cc1cc2c(cc1Cl)C1(CCN(C(=O)[C@@H]3CN(C(C)(C)C)C[C@H]3c3ccc(F)cc3F)CC1)C[C@@H]2C(C)(C)C(=O)NC(C)(C)C | 12 nM | 1030 nM | 9.9 nM | 76% | – | – | – | – | – | 47%
6 | Cc1cc2c(cc1Cl)C1(CCN(C(=O)[C@@H]3CN(C(C)(C)C)C[C@H]3c3ccc(F)cc3F)CC1)C[C@@H]2C(C)(C)C(=O)N1CC[C@@H](F)C1 | 1.6 nM | 122 nM | 1.1 nM | 87% | – | – | – | – | – | 69%
7 | CNC(=O)C(C)(C)[C@H]1CC2(CCN(C(=O)[C@@H]3CN(C(C)(C)C)C[C@H]3c3ccc(F)cc3F)CC2)c2cc(Cl)c(C)cc21 | 2.6 nM | 323 nM | 0.91 nM | 94% | – | – | – | – | – | 60%
8 | CNC(=O)C(C)(C)[C@@H]1CC2(CCN(C(=O)[C@@H]3CN(C(C)(C)C)C[C@H]3c3ccc(F)cc3F)CC2)c2cc(Cl)c(C)cc21 | 47 nM | 1380 nM | 12 nM | 86% | – | – | – | – | – | 38%
9 | Cc1cc2c(cc1Cl)C1(CCN(C(=O)[C@@H]3CN(C(C)(C)C)C[C@H]3c3ccc(F)cc3F)CC1)C[C@@H]2C(C)(C)C(=O)N1C[C@@H]2C[C@H]1CO2 | 1.6 nM | 69 nM | 0.76 nM | 96% | – | – | – | – | – | 72%
10 | CO[C@@H]1CCN(C(=O)C(C)(C)[C@H]2CC3(CCN(C(=O)[C@@H]4CN(C(C)(C)C)C[C@H]4c4ccc(F)cc4F)CC3)c3cc(Cl)c(C)cc32)C1 | 1.4 nM | 103 nM | 0.69 nM | 111% | – | – | – | – | – | 67%
11 | Cc1cc2c(cc1Cl)C1(CCN(C(=O)[C@@H]3CN(C(C)(C)C)C[C@H]3c3ccc(F)cc3F)CC1)C[C@@H]2C(C)(C)C(=O)N1CC[C@H](O)C1 | 0.89 nM | 29 nM | 0.37 nM | 88% | – | – | – | – | – | 93%
12 | Cc1cc2c(cc1Cl)C1(CCN(C(=O)[C@@H]3CN(C(C)(C)C)C[C@H]3c3ccc(F)cc3F)CC1)C[C@@H]2C(C)(C)C(=O)NCCO | 2.6 nM | 83 nM | 1.3 nM | 100% | – | – | – | – | – | 56%
13 | Cc1cc2c(cc1Cl)C1(CCN(C(=O)[C@@H]3CN(C(C)(C)C)C[C@H]3c3ccc(F)cc3F)CC1)C[C@@H]2C(C)(C)C(=O)NCC(F)(F)F | 5.4 nM | 838 nM | 4.2 nM | 89% | – | – | – | – | – | 30%
14 | Cc1cc2c(cc1Cl)C1(CCN(C(=O)[C@@H]3CN(C(C)(C)C)C[C@H]3c3ccc(F)cc3F)CC1)C[C@@H]2C(C)(C)C(=O)N1CCC(F)(F)C1 | 2 nM | 285 nM | 3.8 nM | 96% | – | – | – | – | – | 54%
15 | Cc1cc2c(cc1Cl)C1(CCN(C(=O)[C@@H]3CN(C(C)(C)C)C[C@H]3c3ccc(F)cc3F)CC1)C[C@H]2C(C)(C)C(=O)NCC(F)(F)F | 93 nM | – | 307 nM | 78% | – | – | – | – | – | 5%
16 | CO[C@H]1CCN(C(=O)C(C)(C)[C@H]2CC3(CCN(C(=O)[C@@H]4CN(C(C)(C)C)C[C@H]4c4ccc(F)cc4F)CC3)c3cc(Cl)c(C)cc32)C1 | 2.3 nM | 102 nM | 1.2 nM | 112% | – | – | – | – | – | 71%
17 | Cc1cc2c(cc1Cl)C1(CCN(C(=O)[C@@H]3CN(C(C)(C)C)C[C@H]3c3ccc(F)cc3F)CC1)C[C@@H]2C(C)(C)C(=O)N1CCOCC1 | 0.85 nM | 84 nM | 0.38 nM | 94% | – | – | – | – | – | 66%
18 | Cc1cc2c(cc1Cl)C1(CCN(C(=O)[C@@H]3CN(C(C)(C)C)C[C@H]3c3ccc(F)cc3F)CC1)C[C@@H]2C(C)(C)C(=O)N1CCC1 | 1.1 nM | 238 nM | 0.59 nM | 88% | – | – | – | – | – | 72%
19 | Cc1cc2c(cc1Cl)C1(CCN(C(=O)[C@@H]3CN(C(C)(C)C)C[C@H]3c3ccc(F)cc3F)CC1)C[C@@H]2C(C)(C)C(=O)NC1CC1 | 2.2 nM | 243 nM | 0.8 nM | 95% | – | – | – | – | – | 50%
20 | Cc1cc2c(cc1Cl)C1(CCN(C(=O)[C@@H]3CN(C(C)(C)C)C[C@H]3c3ccc(F)cc3F)CC1)C[C@@H]2C(C)(C)C(=O)N1CCCC1 | 1.8 nM | 223 nM | 1 nM | 73% | – | – | – | – | – | 60%

Continued by falling IC50 (Melanocortin receptor 4 [2]), values first:

Row | IC50 (Melanocortin receptor 4 [2]) | EC50 [3] | EC50 (Melanocortin receptor 4 [4]) | Activity (Melanocortin receptor 4 [5]) | Vd [6] | bioavailability [7] | half-life [8] | clearance [9] | AUC/dose (Rattus norvegicus) | SMILES | Activity [1]
21 | 59 nM | 5000 nM | 53 nM | 80% | – | – | – | – | – | Cc1cc2c(cc1Cl)C1(CCN(C(=O)[C@@H]3CN(C(C)(C)C)C[C@H]3c3ccc(F)cc3F)CC1)C[C@H]2C(C)(C)C(=O)N(C)C | 17%
22 | 55 nM | 1120 nM | 28 nM | 95% | – | – | – | – | – | Cc1cc2c(cc1Cl)C1(CCN(C(=O)[C@@H]3CN(C(C)(C)C)C[C@H]3c3ccc(F)cc3F)CC1)C[C@H]2C(C)(C)C(=O)NC1CC1 | 20%
23 | 53 nM | 1420 nM | 32 nM | 96% | – | – | – | – | – | CCNC(=O)C(C)(C)[C@@H]1CC2(CCN(C(=O)[C@@H]3CN(C(C)(C)C)C[C@H]3c3ccc(F)cc3F)CC2)c2cc(Cl)c(C)cc21 | 26%
24 | 12 nM | 935 nM | 42 nM | 79% | – | – | – | – | – | Cc1cc2c(cc1Cl)C1(CCN(C(=O)[C@@H]3CN(C(C)(C)C)C[C@H]3c3ccc(F)cc3F)CC1)C[C@@H]2C(C)(C)C(=O)NCc1ccccc1 | 29%
25 | 6.6 nM | 2050 nM | 27 nM | 92% | – | – | – | – | – | Cc1cc2c(cc1Cl)C1(CCN(C(=O)[C@@H]3CN(C(C)(C)C)C[C@H]3c3ccc(F)cc3F)CC1)C[C@@H]2C(C)(C)C(=O)NCC(C)C | 45%
26 | 5.9 nM | 435 nM | 2.9 nM | 92% | – | – | – | – | – | Cc1cc2c(cc1Cl)C1(CCN(C(=O)[C@@H]3CN(C(C)(C)C)C[C@H]3c3ccc(F)cc3F)CC1)C[C@@H]2C(C)(C)C(=O)NC(C)C | 45%
27 | 4.5 nM | 260 nM | 3.3 nM | 90% | – | – | – | – | – | CC(=O)NC(C)(C)[C@H]1CC2(CCN(C(=O)[C@@H]3CN(C(C)(C)C)C[C@H]3c3ccc(F)cc3F)CC2)c2cc(Cl)c(C)cc21 | 43%
28 | 3.1 nM | 295 nM | 1.4 nM | 100% | – | – | – | – | – | CCNC(=O)C(C)(C)[C@H]1CC2(CCN(C(=O)[C@@H]3CN(C(C)(C)C)C[C@H]3c3ccc(F)cc3F)CC2)c2cc(Cl)c(C)cc21 | 50%
29 | 2.6 nM | 168 nM | 1.7 nM | 81% | – | – | – | – | – | CCN(CC)C(=O)C(C)(C)[C@H]1CC2(CCN(C(=O)[C@@H]3CN(C(C)(C)C)C[C@H]3c3ccc(F)cc3F)CC2)c2cc(Cl)c(C)cc21 | 67%
30 | 2.6 nM | 260 nM | 1.1 nM | 84% | – | – | – | – | – | Cc1cc2c(cc1Cl)C1(CCN(C(=O)[C@@H]3CN(C(C)(C)C)C[C@H]3c3ccc(F)cc3F)CC1)C[C@@H]2C(C)(C)C(=O)NCCF | 48%
31 | 2.5 nM | 260 nM | 2.3 nM | 92% | – | – | – | – | – | Cc1cc2c(cc1Cl)C1(CCN(C(=O)[C@@H]3CN(C(C)(C)C)C[C@H]3c3ccc(F)cc3F)CC1)C[C@@H]2C(C)(C)C(=O)NC1CCOCC1 | 74%
32 | 2.5 nM | 270 nM | 4.3 nM | 83% | – | – | – | – | – | CC(=O)N(C)C(C)(C)[C@H]1CC2(CCN(C(=O)[C@@H]3CN(C(C)(C)C)C[C@H]3c3ccc(F)cc3F)CC2)c2cc(Cl)c(C)cc21 | 41%
33 | 1.4 nM | 203 nM | 0.98 nM | 106% | – | – | – | – | – | Cc1cc2c(cc1Cl)C1(CCN(C(=O)[C@@H]3CN(C(C)(C)C)C[C@H]3c3ccc(F)cc3F)CC1)C[C@@H]2C(C)(C)C(=O)N1CC[C@H](F)C1 | 68%
